# Source: ChEMBL document CHEMBL4513216, “Probing the Open Global Health Chemical Diversity Library for Multistage-Active Starting Points for Next-Generation Antimalarials” (ACS Infect Dis, 2020)
# Assay: Toxicity liver stage against HepG2, at 10uM
# Type: cell-based
# Parameters: test concentration 10 uM, cell line HepG2-A16-CD81EGFP
# Details: human, HepG2-A16-CD81EGFP cells; read-out: INHIBITION
# How it was run: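 Uninfected HepG2-A16-CD81EGFP cells, 3 × 10^3 per well, 1536-well, plated on prespotted compound at 10 μM final, parasite-free screening media added to match infected plates; puromycin 10 μM positive, DMSO 0.5% negative; run in parallel with 48 h PbLuc assay at 37 °C, 5% CO2; viability by CellTiter-Glo luminescence, normalized to controls.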
row,Compound,cytotoxicity at 10 µM [%]
1,CC(C)C1COC2(CCN(Cc3ccco3)CC2)C1 (stereo unspecified),-3.57
2,Cc1nc[nH]c1CN1CCOC(c2ccc(Cl)c(Cl)c2)C1 (stereo unspecified),0.833
3,COc1ccc(COCC(O)CNC(=O)c2ccncc2)cc1 (stereo unspecified),-5.31
4,Cc1nc(C2CCN(C[C@H](C)CO)CC2)cc(N2CCOCC2)n1,-9.3
5,NCCn1cc(C(=O)N2CCNC(=O)C2c2cccc(F)c2)nn1 (stereo unspecified),3.62
6,Cc1noc(C)c1CNc1ccc2nc(C3CC3)sc2c1,10.8
7,Cc1nc(CN(C)C2CCN(CC3CCCCC3)C2)no1 (stereo unspecified),-7.49
8,Cc1n[nH]cc1C(=O)NCc1cccnc1N1CCc2ccccc2C1,8.81
9,CCc1nc(C2CCCN2C(=O)c2cc(C3CC3)[nH]n2)no1 (stereo unspecified),1.03
10,OC(COCc1cccs1)Cn1cc(-n2cccc2)cn1 (stereo unspecified),0.12
11,COc1ccc(CN(C)[C@@H]2CN(C(=O)c3cccn3C)C[C@H]2O)cc1,-21.5
12,O=C(CC1COCCN1)NCCc1noc(-c2ccccc2)n1 (stereo unspecified),3.05
13,c1ccc(-n2nnnc2CNCc2ccc3c(c2)OCCO3)cc1,9.35
14,CCOCC(=O)NCc1cc(Br)ccc1OC(F)F,21.9
15,CC(NC(=O)c1cccs1)C(=O)NS(=O)(=O)c1ccc(C#N)cc1 (stereo unspecified),5.11
16,CCCn1ccnc1-c1nccn1CCN(C)C,-1.04
17,Cc1ccc2cc(CN(C)Cc3nccs3)c(=O)[nH]c2c1,2.91
18,CN(Cc1cn2c(n1)CN(C(=O)C1CCCO1)CC2)Cc1ccco1 (stereo unspecified),8.24
19,CC[C@H]1COCCN1C(=O)c1cnc(-c2ccccc2)nc1C,2.84
20,Cc1cnn(CC(=O)N2CCCN(Cc3cnn(C(C)C)c3)CC2)c1,-12.3
21,NCC(=O)N1CCC(c2ccnc(Nc3cc(C(F)(F)F)ccn3)n2)C1 (stereo unspecified),9.83
22,CCc1nc(CN2CCCC(NCc3cc(C)no3)C2)no1 (stereo unspecified),1.59
23,NC(=O)NCC(=O)N1CCCC(OCc2cccnc2)C1 (stereo unspecified),-1.53

row,Compound,cytotoxicity at 10 µM [%]
1,CC(C)c1nc(CNC2CCCN(c3cccnn3)C2)no1 (stereo unspecified),7.68
2,CCC(=O)NC(Cc1cc(N(C)C)nc(C2CC2)n1)c1ccccc1 (stereo unspecified),0.301
3,N#Cc1cccc(CN2CC[C@@H]3CO[C@@H](CN4CCCC4)[C@@H]3C2)c1,-0.159
4,c1cncc(CN2CCC(c3ccnc4nccn34)C2)c1 (stereo unspecified),5.78
5,OCCC1CN(c2ncnc3[nH]cnc23)CCN1Cc1ccccc1F (stereo unspecified),17
6,O=c1n(Cc2ccc(F)cc2)nc2ncccn12,-8.18
7,Cc1c(CC(C#N)C(=O)Nc2cccc(O)c2)cnn1C (stereo unspecified),0.781
8,CS(=O)(=O)N[C@@H]1CN(Cc2ccncc2)C[C@@H]2CCCO[C@@H]21,13.1
9,NCC1(c2cccc(C(F)(F)F)c2)CC1,-11.2
10,CC(=O)N1CCO[C@@H]2CN(S(=O)(=O)C3CC3)C[C@@H]2C1,-104
11,c1ccc(-c2nc(CNCC3CCCN3c3cccnn3)co2)cc1 (stereo unspecified),-12.7
12,CC1COCCN1c1ncnc2sccc12 (stereo unspecified),14.1
13,COc1ccc(Cl)cc1CN(C)CC(=O)Nc1ccnn1C(C)C1CC1 (stereo unspecified),4.85
14,COCCn1c(=O)n(Cc2cccc(F)c2F)c2cc(C(=O)O)ccc21,9.15
15,CCc1nc(CNCC2CCCN2c2cc(NC)ncn2)cs1 (stereo unspecified),-9.11
16,CCN1CCCC1CN(CCN(C)C)S(=O)(=O)c1ccc(C#N)cc1 (stereo unspecified),-28.3
17,COCc1nn(C(C)C)c2c1CCN(Cc1ccoc1)C2,3.33
18,c1cncc(COC[C@H]2CC[C@H]3[C@H](CCN3Cc3nccs3)O2)c1,-69.6
19,CN1C[C@@H](NC(=O)C2CC2)C[C@H]1c1nc(-c2cnccn2)no1,0.611
20,Cc1cccc(C(=O)Nc2ccc(OC3CCOCC3)c(C)c2)n1,-8.99
21,CCc1ccc(C2COCCN2C(=O)Nc2ccc(C(N)=O)c(Cl)c2)o1 (stereo unspecified),2.42
22,CCc1csc(CCNC(=O)CC2CCN(C(C)C)CC2)n1,6.62
23,COc1ncccc1-c1cc(C(N)=O)ccn1,7.81

row,Compound,cytotoxicity at 10 µM [%]
1,Cc1cccc(SC2CCN(C(=O)CCCS(N)(=O)=O)CC2)c1,-6.01
2,COc1cccc(-c2noc(-c3ccc(N4CC(N)C4)nc3)n2)c1OC,-4.8
3,Cc1cccc(CN2CCOC3(COCCN(CCN(C)C)C3)C2)n1 (stereo unspecified),-113
4,COC(=O)C1CN(Cc2ccn(-c3ccc(F)cc3)n2)C[C@@H](C)O1 (stereo partly specified),-4.52
5,Cc1cc(C)n(CC2CCCN2C(=O)CCc2ccco2)n1 (stereo unspecified),-3.75
6,Cc1nnn2c1COC(CNCc1ccncc1)C2 (stereo unspecified),7.48
7,O=C(Cn1cccnc1=O)NCCc1ccc2c(c1)OCCO2,4.96
8,Fc1ccc(-c2nc(CN3CCCC3Cn3cncn3)co2)cc1F (stereo unspecified),-5.58
9,CCCc1cc(=O)[nH]c(-n2nc(C3CC3)cc2N)n1,31.3
10,O=C(c1ccoc1)N1CCOCC2(CCN(C3CCOCC3)C2)C1 (stereo unspecified),-6.11
11,CN(C)CCN(CC1CCCO1)S(=O)(=O)NCc1ccccc1 (stereo unspecified),0.666
12,CCOc1ccc(Cl)c(C(=O)N2CCN(c3ncccn3)CC2)n1,-1.9
13,N#Cc1ccc(S(=O)(=O)Nc2ccc(N3CCOCC3)cn2)cc1,0.966
14,COc1ccc(Cl)cc1-n1c(COC(C)C)n[nH]c1=O,-7.5
15,Cc1ccc(-n2cc(C)cn2)c(NC(=O)NC2(C)CCOC2)c1 (stereo unspecified),-43.2
16,CC(CCc1ccc(O)cc1)NC1CCN(S(C)(=O)=O)CC1 (stereo unspecified),1.46
17,CC(C)N(C(=O)CCc1cccc(F)c1)C1CCOCC1,-5.21
18,Cc1cccc(N2CCCC3(C2)CN(S(=O)(=O)C2CC2)CCO3)c1 (stereo unspecified),11
19,Cc1noc(C)c1C(=O)N1C[C@@H]2C[C@@H](c3ccncn3)O[C@@H]2C1,-70
20,COC1CCCOC12CCN(C(=O)NCc1ccco1)CC2 (stereo unspecified),-15.3
21,CCCS(=O)(=O)CCN1CCN(C(C#N)c2ccccc2)CC1 (stereo unspecified),-5.02
22,COCC1CN(C(=O)c2ccccn2)Cc2nccn2C1 (stereo unspecified),8.62
23,CCN(Cc1cccc2c1OCO2)C(=O)Nc1ccccn1,-21.7

row,Compound,cytotoxicity at 10 µM [%]
1,Cc1nc(C2CCCN2Cc2ccc(S(=O)(=O)N(C)C)o2)no1 (stereo unspecified),-2.53
2,N#Cc1c(N)nc2c(c1-c1c[nH]nc1C1CCCCC1)CNCC2,0.787
3,CCC(O)CN1CCN(C(=O)c2sccc2C2CC2)CC1 (stereo unspecified),-14.6
4,Cc1ccc(CNC(=O)NC2CCC(O)CC2)c(N2CCCC2)c1 (stereo unspecified),-16.4
5,Cn1cnc(S(=O)(=O)N2CCCCc3ccccc32)c1,-4.62
6,CCCc1nc(C)c(C(=O)NC2CCN(CC(N)=O)CC2)s1,-6.3
7,CN1CCN2CCN(Cc3cc(=O)n4c5c(cccc35)CCC4)CC2C1 (stereo unspecified),9.05
8,CCc1nc(C2CCCN2C(=O)c2c[nH]c(C)n2)no1 (stereo unspecified),-0.674
9,COC(=O)c1cccc2nc([C@H]3CCN(C4CCN(C)CC4)C3)oc12,-3.54
10,CC(C)c1cc(CN2CCC(N)CC2)no1,-8.24
11,O=C1CCC2(CCC(NC3CCOC3)CC2)N1Cc1ccncc1 (stereo unspecified),3.61
12,COc1cccc(CC(C)NC(=O)NCCNC(C)=O)c1 (stereo unspecified),7.89
13,O=C(c1cc(C2CC2)[nH]n1)N1CCN(Cc2ccc(Cl)cc2)CC1,37.2
14,Cc1noc(C2CCC3(CCN(C(=O)C4=CCCCC4)CC3)O2)n1 (stereo unspecified),-7.36
15,O=C(c1sccc1-n1cnnn1)N1CCC2(CCCCC2)CC1,9.09
16,Cc1noc(-c2cccnc2N2CCOC(C)(c3cnn(C)c3)C2)n1 (stereo unspecified),4.08
17,COCCN(C)C(=O)Cn1cccc(OC)c1=O,-14.8
18,Nc1cc2c(nn1)CCN(C(=O)c1cccnc1Oc1ccccc1)C2,-11.6
19,COc1cc(CNC(=O)c2c(C)noc2C)ccn1,-8.83
20,CCOc1ncccc1NC(=O)N1CCN(CC(=O)NC)CC1,-2.66
21,Cc1ccc(C(=O)NCC(C)Cn2ccnc2C)c(=O)[nH]1 (stereo unspecified),-0.89
22,Cc1ccc(NC(=O)c2nc3c(s2)CCCN3C(=O)C2CC2)cn1,10.5
23,CCCn1cc(C(=O)NCCc2ccncc2)c(C)n1,11.2

row,Compound,cytotoxicity at 10 µM [%]
1,CC(C)CO[C@@H]1CC[C@H]2[C@H]1OCCN2S(=O)(=O)C1CC1,4.04
2,O=C(c1ccc[nH]1)N1CCn2cc(CN3CCCC3)nc2C1,3.09
3,COc1cccc([C@@H]2CN(C(=O)c3ccc(C)cc3O)C[C@H]2C(=O)O)c1,6.49
4,COCCCN(Cc1cnc(C2CCCCC2)nc1)C1CCN(C)CC1,-4.43
5,Cc1cc2n(n1)[C@@H](C(F)(F)F)C[C@@H](C1CCN(C(=O)C3CC3)CC1)N2,-41
6,CC1CN(C)CCN1C(=O)Cc1cc(Cl)c2c(c1)OCCO2 (stereo unspecified),-3.47
7,CC(C)Oc1cc(N2C[C@@H](C)O[C@@H](C)C2)nc(N)n1,-9.15
8,COc1cc(-c2n[nH]c(CCN)n2)cc(OC)c1OC,-0.297
9,CCc1nnsc1C(=O)N1CCCN(Cc2cnn(C)c2)CC1,-2.26
10,CN(CCOc1ccc(C#N)cc1)CC1CC1,1.47
11,Cc1nn(C)c(C)c1CCC(=O)Nc1nnc(C2CC2)s1,-10.1
12,CC(C)NC(=O)N1CCOC2(CCCN(c3cccc(C#N)c3)C2)C1 (stereo unspecified),11.8
13,COc1ccc(CN2C[C@@H]3OCCN(c4ncccn4)[C@@H]3C2)cc1,4.71
14,Cc1ocnc1C(=O)N1CC[C@@]2(O)CCN(C(=O)N3CCCC3)C[C@H]2C1,-7.96
15,COc1ccc(C(=O)CNC(=O)c2nc(Cl)sc2C(C)C)cc1,-3.15
16,COc1cccc(C(=O)N2C[C@@H](C(=O)O)[C@H](c3ccccc3C)C2)c1,0.291
17,CCn1nc(C)c2nc(C(C)C)nc(NCCOC)c21,6.3
18,COCCN1CCC12CCN(C(=O)c1ccsc1)CC2,-145
19,Cc1ccc(C(CNCc2ccc(C#N)cc2)N2CCOCC2)s1 (stereo unspecified),15.3
